# The source made the active and inactive calls. The calls are words filed in the database; no cut-off is given here.
# What was measured:
# [1] = test system: Saccharomyces cerevisiae; assay: Increase in CTT1 mRNA level in delta snq2, delta pdr5 and delta erg6 knock out yeast YRP1 at 25 µM after 2 hrs by high-density oligonucleotide array; assay type: functional, organism-based; settings: 25 M
# Procedure, shortened: (§1)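 Drug-sensitized S. cerevisiae cultures grown to late logarithmic phase, then exposed to 25 μM inhibitor for 2 h. Polyadenylated mRNA isolated, converted to biotin-labeled cRNA and hybridized to a set of four high-density arrays carrying more than 260,000 25-nucleotide oligomers. Transcripts scored as changed when they shifted more than twofold in triplicate hybridizations for each of two independent experiments.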
# [2] = test system: Saccharomyces cerevisiae; assay: Increase in UB14 mRNA level in delta snq2, delta pdr5 and delta erg6 knock out yeast YRP1 at 25 µM after 2 hrs by high-density oligonucleotide array; assay type: functional, organism-based; procedure, shortened: as §1
# [3] = test system: Saccharomyces cerevisiae; assay: Increase in PHO84 mRNA level in delta snq2, delta pdr5 and delta erg6 knock out yeast YRP1 at 25 µM after 2 hrs by high-density oligonucleotide array; assay type: functional, organism-based; procedure, shortened: as §1
# [4] = test system: Saccharomyces cerevisiae; assay: Increase in PHO8 mRNA level in delta snq2, delta pdr5 and delta erg6 knock out yeast YRP1 at 25 µM after 2 hrs by high-density oligonucleotide array; assay type: functional, organism-based; procedure, shortened: as §1
# [5] = test system: Saccharomyces cerevisiae; assay: Induction of PFK26 gene expression in delta snq2, delta pdr5 and delta erg6 knock out yeast YRP1 at 25 µM after 2 hrs by high-density oligonucleotide array; assay type: functional, organism-based; settings: 25 M
# Procedure, shortened: (§2)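 Drug-sensitized yeast strain grown to late logarithmic phase, then exposed to 25 μM inhibitor for 2 h. Polyadenylated mRNA was isolated and converted to biotin-labeled cRNA, which was hybridized to a set of four arrays carrying over 260,000 25-nucleotide oligomers. Transcripts changing more than twofold were scored, from triplicate hybridizations in each of two independent experiments.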
# [6] = test system: Saccharomyces cerevisiae; assay: Induction of ALD4 gene expression in delta snq2, delta pdr5 and delta erg6 knock out yeast YRP1 at 25 µM after 2 hrs by high-density oligonucleotide array; assay type: functional, organism-based; settings: 25 M; procedure, shortened: as §1
# [7] = test system: Saccharomyces cerevisiae; assay: Upregulation of YPT53 gene expression in delta snq2, delta pdr5 and delta erg6 knock out yeast YRP1 at 25 µM after 2 hrs by high-density oligonucleotide array; assay type: functional, organism-based; settings: 25 M; procedure, shortened: as §2
# [8] = test system: Saccharomyces cerevisiae; assay: Upregulation of PMC1 gene expression in delta snq2, delta pdr5 and delta erg6 knock out yeast YRP1 at 25 µM after 2 hrs by high-density oligonucleotide array; assay type: functional, organism-based; procedure, shortened: as §2
# [9] = test system: Saccharomyces cerevisiae; assay: Upregulation of INO1 gene expression in delta snq2, delta pdr5 and delta erg6 knock out yeast YRP1 at 25 µM after 2 hrs by high-density oligonucleotide array; assay type: functional, organism-based; settings: 25 M; procedure, shortened: as §2
# [10] = test system: Saccharomyces cerevisiae; assay: Decrease in RPL26B mRNA level in delta snq2, delta pdr5 and delta erg6 knock out yeast YRP1 at 25 µM after 2 hrs by high-density oligonucleotide array; assay type: functional; procedure, shortened: as §1
# [11] = test system: Saccharomyces cerevisiae; assay: Decrease in RPS24A mRNA level in delta snq2, delta pdr5 and delta erg6 knock out yeast YRP1 at 25 µM after 2 hrs by high-density oligonucleotide array; assay type: functional; procedure, shortened: as §1
# [12] = test system: Saccharomyces cerevisiae; assay: Induction of HAP4 gene expression in delta snq2, delta pdr5 and delta erg6 knock out yeast YRP1 bearing cdc28-4 mutant allele at 25 µM after 2 hrs by high-density oligonucleotide array; assay type: functional, organism-based; settings: 25 M
# Procedure, shortened: (§3)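 cdc28-4 temperature-sensitive strain and its isogenic wild type were profiled at the permissive temperature of 25°C. Polyadenylated mRNA was converted to biotin-labeled cRNA and hybridized to high-density oligonucleotide arrays. Transcripts changing more than twofold were scored, from triplicate hybridizations of RNA from a single experiment.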
# [13] = test system: Saccharomyces cerevisiae; assay: Effect on ACH1 gene expression in delta snq2, delta pdr5 and delta erg6 knock out yeast YRP1 bearing cdc28-4 mutant allele assessed as change in mRNA level at 25 µM after 2 hrs by high-density oligonucleotide array; assay type: functional, organism-based; settings: 25 M
# [14] = test system: Saccharomyces cerevisiae; assay: Induction of GPH1 gene expression in delta snq2, delta pdr5 and delta erg6 knock out yeast YRP1 bearing cdc28-4 mutant allele at 25 µM after 2 hrs by high-density oligonucleotide array; assay type: functional, organism-based; settings: 25 M; procedure, shortened: as §3
# [15] = test system: Saccharomyces cerevisiae; assay: Effect on CYC3 gene expression in delta snq2, delta pdr5 and delta erg6 knock out yeast YRP1 bearing cdc28-4 mutant allele assessed as change in mRNA level at 25 µM after 2 hrs by high-density oligonucleotide array; assay type: functional, organism-based; settings: 25 M
# [16] = test system: Saccharomyces cerevisiae; assay: Effect on YKL071W gene expression in delta snq2, delta pdr5 and delta erg6 knock out yeast YRP1 bearing cdc28-4 mutant allele assessed as change in mRNA level at 25 µM after 2 hrs by high-density oligonucleotide array; assay type: functional, organism-based
# [17] = test system: Saccharomyces cerevisiae; assay: Effect on HAC1 gene expression in delta snq2, delta pdr5 and delta erg6 knock out yeast YRP1 assessed as change in mRNA level at 25 µM after 2 hrs by high-density oligonucleotide array; assay type: functional, organism-based; procedure, shortened: as §1
# [18] = test system: Saccharomyces cerevisiae; assay: Increase in PHO80 mRNA level in delta snq2, delta pdr5 and delta erg6 knock out yeast YRP1 at 25 µM after 2 hrs by high-density oligonucleotide array; assay type: functional, organism-based; procedure, shortened: as §1
# [19] = test system: Saccharomyces cerevisiae; assay: Effect on YOR248W gene expression in delta snq2, delta pdr5 and delta erg6 knock out yeast YRP1 bearing cdc28-4 mutant allele assessed as change in mRNA level at 25 µM after 2 hrs by high-density oligonucleotide array; assay type: functional, organism-based; settings: 25 M
# [20] = test system: Saccharomyces cerevisiae; assay: Upregulation of YDL223c gene expression in delta snq2, delta pdr5 and delta erg6 knock out yeast YRP1 at 25 µM after 2 hrs by high-density oligonucleotide array; assay type: functional, organism-based; settings: 25 M; procedure, shortened: as §2
# [21] = test system: Saccharomyces cerevisiae; assay: Upregulation of YER150w gene expression in delta snq2, delta pdr5 and delta erg6 knock out yeast YRP1 at 25 µM after 2 hrs by high-density oligonucleotide array; assay type: functional, organism-based; settings: 25 M; procedure, shortened: as §2
# [22] = test system: Saccharomyces cerevisiae; assay: Effect on YGL179C gene expression in delta snq2, delta pdr5 and delta erg6 knock out yeast YRP1 assessed as change in mRNA level at 25 µM after 2 hrs by high-density oligonucleotide array; assay type: functional, organism-based; settings: 25 M; procedure, shortened: as §1
# [23] = test system: Saccharomyces cerevisiae; assay: Growth inhibition of delta snq2, delta pdr5 and delta erg6 knock out yeast YRP1 assessed as induction of uniform arrest morphology; assay type: functional, organism-based
# [24] = test system: Saccharomyces cerevisiae; assay: Effect on YBR214w gene expression in delta snq2, delta pdr5 and delta erg6 knock out yeast YRP1 assessed as change in mRNA level at 25 µM after 2 hrs by high-density oligonucleotide array; assay type: functional, organism-based; procedure, shortened: as §1
# [25] = test system: Saccharomyces cerevisiae; assay: Downregulation of HTB2 mRNA expression in delta snq2, delta pdr5 and delta erg6 knock out yeast YRP1 at 25 µM after 2 hrs by high-density oligonucleotide array; assay type: functional, organism-based; settings: 25 M; procedure, shortened: as §1
# [26] = test system: Saccharomyces cerevisiae; assay: Effect on CTS1 gene expression in delta snq2, delta pdr5 and delta erg6 knock out yeast YRP1 assessed as change in mRNA level at 25 µM after 2 hrs by high-density oligonucleotide array; assay type: functional, organism-based; settings: 25 M; procedure, shortened: as §1
# [27] = test system: Saccharomyces cerevisiae; assay: Down regulation of CLB2 mRNA expression in delta snq2, delta pdr5 and delta erg6 knock out yeast YRP1 assessed as change in mRNA level at 25 µM after 2 hrs by high-density oligonucleotide array; assay type: functional, organism-based; procedure, shortened: as §1
# [28] = test system: Saccharomyces cerevisiae; assay: Induction of HXT5 gene expression in delta snq2, delta pdr5 and delta erg6 knock out yeast YRP1 at 25 µM after 2 hrs by high-density oligonucleotide array; assay type: functional, organism-based; procedure, shortened: as §2
# [29] = test system: Saccharomyces cerevisiae; assay: Induction of PCK1 gene expression in delta snq2, delta pdr5 and delta erg6 knock out yeast YRP1 at 25 µM after 2 hrs by high-density oligonucleotide array; assay type: functional, organism-based; settings: 25 M; procedure, shortened: as §2
# [30] = test system: Saccharomyces cerevisiae; assay: Upregulation of SSE2 gene expression in delta snq2, delta pdr5 and delta erg6 knock out yeast YRP1 at 25 µM after 2 hrs by high-density oligonucleotide array; assay type: functional, organism-based; settings: 25 M; procedure, shortened: as §2
# [31] = test system: Saccharomyces cerevisiae; assay: Upregulation of HSP26 gene expression in delta snq2, delta pdr5 and delta erg6 knock out yeast YRP1 at 25 µM after 2 hrs by high-density oligonucleotide array; assay type: functional, organism-based; procedure, shortened: as §2
# [32] = test system: Saccharomyces cerevisiae; assay: Upregulation of PDR10 gene expression in delta snq2, delta pdr5 and delta erg6 knock out yeast YRP1 at 25 µM after 2 hrs by high-density oligonucleotide array; assay type: functional, organism-based; settings: 25 M; procedure, shortened: as §2
Compound,Activity [1],Activity [2],Activity [3],Activity [4],Activity [5],Activity [6],Activity [7],Activity [8],Activity [9],fold change (FC) [10],fold change (FC) [11],Activity [12],Activity [13],Activity [14],Activity [15],Activity [16],Activity [17],Activity [18],Activity [19],Activity [20],other results
CC(C)n1cnc2/c(=N/c3cccc(Cl)c3)nc(NCCO)[nH]c21,Active,Active,Active,Active,Active,Active,Active,Active,Active,3,3,Active,Active,Active,Active,Active,Active,Active,Active,Active,Activity [21]: Active; Activity [22]: Active; Activity [23]: inactive; Activity [24]: Active; Activity [25]: Active; Activity [26]: Active; Activity [27]: Active; Activity [28]: Active; Activity [29]: Active; Activity [30]: Active; Activity [31]: Active; Activity [32]: Active
CN1CC[C@H](c2c(O)cc(O)c3c(=O)cc(-c4ccccc4Cl)oc23)[C@H](O)C1 [ALVOCIDIB],Active,Active,Active,Active,Active,Active,Active,Active,Active,3,3,Active,Active,Active,Active,Active,Active,Active,Active,Active,Activity [21]: Active; Activity [22]: Active; Activity [23]: inactive; Activity [24]: Active; Activity [25]: Active; Activity [26]: Active; Activity [27]: Active; Activity [28]: Active; Activity [29]: Active; Activity [30]: Active; Activity [31]: Active; Activity [32]: Active

# Source: ChEMBL document CHEMBL1153829, “Exploiting chemical libraries, structure, and genomics in the search for kinase inhibitors” (Science, 1998)
